Experimental data as given in ChEMBL document CHEMBL4011658 (J Med Chem, 2017).
Values after ≈ are worked out from the molar mass of the structure shown. Active and inactive are the calls of the source. The calls are words filed in the database; no cut-off is given here. Residues, ends and D or L forms follow the SMILES beside them. *: point of attachment. Boc = CC(C)(C)OC(=O)*

Tests used:
Cryptococcus neoformans [1] = experiment: Antifungal activity against Cryptococcus neoformans ATCC 350 after 70 to 74 hrs by alamar blue dye based CLSI method; assay type: functional
Cryptococcus neoformans [2] = experiment: Antifungal activity against Cryptococcus neoformans ATCC 90113 after 70 to 74 hrs by alamar blue dye based CLSI method; assay type: functional
Cryptococcus neoformans [3] = experiment: Fungicidal activity against Cryptococcus neoformans ATCC 350 at 0.89 ug/ml after 4 hrs by time kill assay; assay type: functional
SK-OV-3 = experiment: Cytotoxicity against human SKOV3 cells assessed as reduction in cell viability after 48 hrs by neutral red uptake assay; assay type: cell-based; details: sk-ov-3, 48 h
In short: (§1)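 Cells seeded at 25 000 per well and grown 24 h to confluence, then exposed to peptides up to 10 μg/mL for 48 h; viability by modified neutral red uptake; doxorubicin positive control, DMSO negative control.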

SK-MEL = experiment: Cytotoxicity against human SK-MEL cells assessed as reduction in cell viability after 48 hrs by neutral red uptake assay; assay type: cell-based; in short: as §1
BT-549 = experiment: Cytotoxicity against human BT549 cells assessed as reduction in cell viability after 48 hrs by neutral red uptake assay; assay type: cell-based; details: bt-549, 48 h; in short: as §1
LLC-PK1 = experiment: Cytotoxicity against pig LLC-PK1 cells assessed as reduction in cell viability after 48 hrs by neutral red uptake assay; assay type: cell-based, Sus scrofa; details: llc-pk1, 48 h; in short: as §1
Vero = experiment: Cytotoxicity against African green monkey Vero cells assessed as reduction in cell viability after 48 hrs by neutral red uptake assay; assay type: cell-based; details: chlorocebus sabaeus; in short: as §1
[4] = Selectivity index, ratio of cytotoxicity against human SKOV3 cells to IC50 for Cryptococcus neoformans ATCC 90113; assay type: toxicity, cell-based; details: read-out: Selectivity Index
[5] = Selectivity index, ratio of cytotoxicity against human SK-MEL cells to IC50 for Cryptococcus neoformans ATCC 90113; assay type: toxicity, cell-based; details: read-out: Selectivity Index
[6] = Selectivity index, ratio of cytotoxicity against human BT549 cells to IC50 for Cryptococcus neoformans ATCC 90113; assay type: toxicity, cell-based; details: read-out: Selectivity Index
[7] = Selectivity index, ratio of cytotoxicity against pig LLC-PK1 cells to IC50 for Cryptococcus neoformans ATCC 90113; assay type: toxicity, cell-based; details: read-out: Selectivity Index
[8] = Selectivity index, ratio of cytotoxicity against African green monkey VERO cells to IC50 for Cryptococcus neoformans ATCC 90113; assay type: toxicity, cell-based; details: read-out: Selectivity Index
Staphylococcus aureus [9] = experiment: Antibacterial activity against Staphylococcus aureus ATCC 29213 after […] hrs by alamar blue dye based CLSI method; assay type: functional
Staphylococcus aureus [10] = experiment: Antibacterial activity against methicillin-resistant Staphylococcus aureus ATCC 33591 after 16 to 20 hrs by alamar blue dye based CLSI method; assay type: functional
[11] = Selectivity index, ratio of cytotoxicity against human SKOV3 cells to IC50 for Staphylococcus aureus ATCC 29213; assay type: toxicity, cell-based; details: read-out: Selectivity Index
In short: (§2)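 Selectivity index is the ratio CTX/IC50. For CTX, cells were seeded at 25 000 per well and grown 24 h, then exposed to peptide up to 10 μg/mL for 48 h, with viability by neutral red uptake. […] The inoculum was 5 × 10^5 CFU/mL, with OD530 read before and after incubation.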

[12] = Selectivity index, ratio of cytotoxicity against human SK-MEL cells to IC50 for Staphylococcus aureus ATCC 29213; assay type: toxicity, cell-based; details: read-out: Selectivity Index; in short: as §2
[13] = Selectivity index, ratio of cytotoxicity against human BT549 cells to IC50 for Staphylococcus aureus ATCC 29213; assay type: toxicity, cell-based; details: read-out: Selectivity Index; in short: as §2
[14] = Selectivity index, ratio of cytotoxicity against pig LLC-PK1 cells to IC50 for Staphylococcus aureus ATCC 29213; assay type: toxicity, cell-based; details: read-out: Selectivity Index; in short: as §2
[15] = Selectivity index, ratio of cytotoxicity against African green monkey VERO cells to IC50 for Staphylococcus aureus ATCC 29213; assay type: toxicity, cell-based; details: read-out: Selectivity Index; in short: as §2
[16] = Selectivity index, ratio of cytotoxicity against human SKOV3 cells to IC50 for methicillin-resistant Staphylococcus aureus ATCC 33591; assay type: toxicity, cell-based; details: read-out: Selectivity Index
In short: (§3)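 Selectivity index is the ratio CTX/IC50. For CTX, cells were seeded at 25 000 per well and grown 24 h, then given peptide up to 10 μg/mL for 48 h, with neutral red uptake read-out. […] OD530 was read before and after 16−20 h at 35 °C.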

[17] = Selectivity index, ratio of cytotoxicity against human SK-MEL cells to IC50 for methicillin-resistant Staphylococcus aureus ATCC 33591; assay type: toxicity, cell-based; details: read-out: Selectivity Index; in short: as §3
[18] = Selectivity index, ratio of cytotoxicity against human BT549 cells to IC50 for methicillin-resistant Staphylococcus aureus ATCC 33591; assay type: toxicity, cell-based; details: read-out: Selectivity Index; in short: as §3
[19] = Selectivity index, ratio of cytotoxicity against pig LLC-PK1 cells to IC50 for methicillin-resistant Staphylococcus aureus ATCC 33591; assay type: toxicity, cell-based; details: read-out: Selectivity Index; in short: as §3
[20] = Selectivity index, ratio of cytotoxicity against African green monkey VERO cells to IC50 for methicillin-resistant Staphylococcus aureus ATCC 33591; assay type: toxicity, cell-based; details: read-out: Selectivity Index; in short: as §3
Escherichia coli = experiment: Antibacterial activity against Escherichia coli ATCC 35218 after 16 to 20 hrs by alamar blue dye based CLSI method; assay type: functional
Candida = experiment: Antifungal activity against Candida; assay type: functional
Aspergillus = experiment: Antifungal activity against Aspergillus; assay type: functional
Cryptococcus neoformans [21] = experiment: Induction of membrane permeabilization in Cryptococcus neoformans ATCC 350 after 1 hr using FITC labeled compound by confocal microscopic analysis; assay type: functional
Cryptococcus neoformans [22] = experiment: Fungicidal activity against Cryptococcus neoformans ATCC 350 at antifungal MIC after 4 hrs by time kill assay; assay type: functional

| SMILES | MFC (Cryptococcus neoformans [2]) [µg/mL] | MIC (Cryptococcus neoformans [2]) [µg/mL] | IC50 (Cryptococcus neoformans [2]) [µg/mL] | Activity (SK-OV-3) [µg/mL] | Activity (SK-MEL) [µg/mL] | Activity (BT-549) [µg/mL] | Activity (LLC-PK1) [µg/mL] | Activity (Vero) [µg/mL] | selectivity ratio [4] | selectivity ratio [5] | selectivity ratio [6] | selectivity ratio [7] | selectivity ratio [8] | IC50 (Staphylococcus aureus [9]) [µg/mL] | MBC (Staphylococcus aureus [9]) [µg/mL] | MIC (Staphylococcus aureus [9]) [µg/mL] | IC50 (Staphylococcus aureus [10]) [µg/mL] | Activity (Escherichia coli) | Activity (Candida) | Activity (Aspergillus) | also measured |
| --- | --- | --- | --- | --- | --- | --- | --- | --- | --- | --- | --- | --- | --- | --- | --- | --- | --- | --- | --- | --- | --- |
| OC(Cn1cncn1)(Cn1cncn1)c1ccc(F)cc1F [FLUCONAZOLE] |  |  |  |  |  |  |  |  |  |  |  |  |  |  |  |  |  |  |  |  | MIC (Cryptococcus neoformans [1]): 9.57 µg/mL (≈ 31.2 µM) |
| C[C@@H]1[C@H](O)[C@@H](C)/C=C/C=C/C=C/C=C/C=C/C=C/C=C/[C@H](O[C@@H]2O[C@H](C)[C@@H](O)[C@H](N)[C@@H]2O)C[C@@H]2O[C@](O)(C[C@@H](O)C[C@@H](O)[C@H](O)CC[C@@H](O)C[C@@H](O)CC(=O)O[C@H]1C)C[C@H](O)[C@H]2C(=O)O [AMPHOTERICIN B] | 1.25 (≈ 1.35 µM) | 1.25 (≈ 1.35 µM) |  |  |  |  |  |  |  |  |  |  |  |  |  |  |  |  |  |  | MIC (Cryptococcus neoformans [1]): 0.89 µg/mL (≈ 0.963 µM); Activity (Cryptococcus neoformans [3]): Active |
| COC(=O)[C@H](Cc1c[nH]c(-c2ccc(C(C)(C)C)cc2)n1)NC(=O)[C@H](Cc1c[nH]c2ccccc12)NC(=O)[C@@H](N)Cc1c[nH]c(-c2ccc(C(C)(C)C)cc2)n1 | 1.25 (≈ 1.65 µM) | 1.25 (≈ 1.65 µM) | 0.83 (≈ 1.1 µM) | > 10 | > 10 | > 10 | > 10 | > 10 | > 12 | > 12 | > 12 | > 12 | > 12 | 4.33 (≈ 5.72 µM) | > 20 | 10 (≈ 13.2 µM) | 6.71 (≈ 8.86 µM) | inactive | inactive | inactive | MBC (Staphylococcus aureus [10]): > 20 µg/mL; MIC (Staphylococcus aureus [10]): > 20 µg/mL; selectivity ratio [11]: > 2.3; selectivity ratio [12]: > 2.3; selectivity ratio [13]: > 2.3; selectivity ratio [14]: > 2.3; selectivity ratio [15]: > 2.3; selectivity ratio [16]: > 1.49; selectivity ratio [17]: > 1.49; selectivity ratio [18]: > 1.49; selectivity ratio [19]: > 1.49; selectivity ratio [20]: > 1.49 |
| N[C@@H](Cc1c[nH]c(-c2ccccc2)n1)C(=O)N[C@@H](Cc1c[nH]c2ccccc12)C(=O)N[C@@H](Cc1c[nH]c(-c2ccccc2)n1)C(=O)NCc1ccccc1 |  |  | > 20 | > 10 | > 10 | > 10 | > 10 | > 10 |  |  |  |  |  |  |  |  |  | inactive | inactive | inactive | Activity (Cryptococcus neoformans [21]): inactive |
| CC(C)(C)c1ccc(-c2nc(C[C@H](NC(=O)[C@H](Cc3c[nH]c4ccccc34)NC(=O)[C@@H](N)Cc3c[nH]c(-c4ccc(C(C)(C)C)cc4)n3)C(=O)NCc3ccccc3)c[nH]2)cc1 | 5 (≈ 6.01 µM) | 5 (≈ 6.01 µM) | 2.6 (≈ 3.12 µM) | > 10 | > 10 | > 10 | > 10 | > 10 | > 3.8 | > 3.8 | > 3.8 | > 3.8 | > 3.8 | 3.72 (≈ 4.47 µM) | 20 (≈ 24 µM) | 10 (≈ 12 µM) | 6.7 (≈ 8.05 µM) | inactive | inactive | inactive | MBC (Staphylococcus aureus [10]): > 20 µg/mL; MIC (Staphylococcus aureus [10]): > 20 µg/mL; selectivity ratio [11]: > 2.68; selectivity ratio [12]: > 2.68; selectivity ratio [13]: > 2.68; selectivity ratio [14]: > 2.68; selectivity ratio [15]: > 2.68; selectivity ratio [16]: > 1.49; selectivity ratio [17]: > 1.49; selectivity ratio [18]: > 1.49; selectivity ratio [19]: > 1.49; selectivity ratio [20]: > 1.49 |
| COC(=O)[C@H](Cc1c[nH]cn1)NC(=O)[C@H](Cc1c[nH]c2ccccc12)NC(=O)[C@H](Cc1c[nH]cn1)NC(=O)OC(C)(C)C (Boc-His-Trp-His-OMe) |  |  | > 20 | > 10 | > 10 | > 10 | > 10 | > 10 |  |  |  |  |  |  |  |  |  | inactive | inactive | inactive | Activity (Cryptococcus neoformans [22]): inactive |
| COC(=O)[C@H](Cc1c[nH]c(-c2ccccc2)n1)NC(=O)[C@H](Cc1c[nH]c2ccccc12)NC(=O)[C@H](Cc1c[nH]c(-c2ccccc2)n1)NC(=O)OC(C)(C)C | > 20 | > 20 | 9.14 (≈ 12.3 µM) | > 10 | > 10 | > 10 | > 10 | > 10 | > 1.1 | > 1.1 | > 1.1 | > 1.1 | > 1.1 |  |  |  |  | inactive | inactive | inactive |  |
| CC(C)(C)OC(=O)N[C@@H](Cc1c[nH]c(-c2ccccc2)n1)C(=O)N[C@@H](Cc1c[nH]c2ccccc12)C(=O)N[C@@H](Cc1c[nH]c(-c2ccccc2)n1)C(=O)NCc1ccccc1 | 2.5 (≈ 3.05 µM) | 2.5 (≈ 3.05 µM) | 1.4 (≈ 1.71 µM) | > 10 | > 10 | > 10 | > 10 | > 10 | > 7.1 | > 7.1 | > 7.1 | > 7.1 | > 7.1 | 7.6 (≈ 9.27 µM) | > 20 | > 20 | 10.5 (≈ 12.8 µM) | inactive | inactive | inactive | MBC (Staphylococcus aureus [10]): > 20 µg/mL; MIC (Staphylococcus aureus [10]): > 20 µg/mL; selectivity ratio [11]: > 1.3; selectivity ratio [12]: > 1.3; selectivity ratio [13]: > 1.3; selectivity ratio [14]: > 1.3; selectivity ratio [15]: > 1.3 |
